Measurements published in ChEMBL document CHEMBL1145814, “Antiretroviral activity of semisynthetic derivatives of glycopeptide antibiotics” (J Med Chem, 2003).
Values after ≈ are worked out from the molar mass of the structure shown.

How the values were obtained:
[1] = tested on: Human immunodeficiency virus 1; test: Effective concentration of compound required to protect human T-lymphocytic cells against the cytopathogenicity of HIV-1; type: functional, organism-based; settings: Human immunodeficiency virus 1
[2] = species: Mus musculus; test: Effective concentration of compound required to protect C3H/3T3 embryo murine fibroblasts against the MSV induced transformation; type: functional, organism-based; settings: Mus musculus, C3H/3T3
Method in brief: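 Monolayer murine embryo fibroblast C3H/3T3 cultures were infected with Moloney murine sarcoma virus at 75 focus-forming units and cultured with test compound. Transformation was examined microscopically on day 6 postinfection. EC50 is the concentration protecting cells against MSV-induced transformation by 50%.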

[3] = species: Mus musculus; test: Minimal inhibitory concentration required to cause a microscopic detectable alteration of C3H/3T3 embryo murine fibroblast cell morphology; type: functional
Method in brief: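 Uninfected C3H/3T3 murine embryo fibroblast cultures were exposed to test compound and checked microscopically for changes in cell morphology. The MIC is the concentration causing a microscopically detectable alteration of morphology.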

[4] = tested on: CCRF-CEM; test: Inhibitory concentration against proliferation of human T-lymphocytic (CEM) cells; type: functional, cell-based; settings: Homo sapiens, CCRF-CEM
Method in brief: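 (5–7.5) × 10^4 cells per well were incubated with test compound at 37 °C in a humidified CO2 atmosphere. L1210 murine leukemia cells grew for 48 h, and CEM and Molt4/clone 8 human lymphocytes grew for 72 h. Cells were then counted with a Coulter counter. IC50 is the concentration inhibiting proliferation by 50%.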

[5] = tested on: Human immunodeficiency virus 2; test: Concentration required to protect human T-lymphocytic cells against the cytopathogenicity of HIV-2; type: functional, organism-based; settings: Human immunodeficiency virus 2

SMILES	EC50 [1] [µM]	IC50 [4] [µM]	EC50 [5] [µM]	EC50 [2] [µM]	MIC [3] [µM]
COC(=O)[C@H]1NC(=O)C2NC(=O)C(NC(=O)[C@@H]3NC(=O)[C@H]4NC(=O)[C@H](NC(=O)[C@H](N)c5ccc(O)c(c5)Oc5cc4cc(O)c5C)[C@H](O)c4ccc(cc4)Oc4cc3cc(c4O)Oc3ccc(cc3)[C@H]2O[C@@H]2C[C@@H](N)[C@@H](O)[C@@H](C)O2)c2ccc(O)c(c2)-c2c(O)cc(O)cc21	> 50	> 100	> 250	52	> 100
CN[C@H](CC(C)C)C(=O)N[C@H]1C(=O)N[C@@H](CC(N)=O)C(=O)N[C@H]2C(=O)N[C@H]3C(=O)N[C@H](C(=O)N[C@H](C(=O)O)c4cc(O)cc(O)c4-c4cc3ccc4O)[C@H](O)c3ccc(c(Cl)c3)Oc3cc2cc(c3O[C@@H]2O[C@H](CO)[C@@H](O)[C@H](O)[C@H]2O[C@H]2C[C@](C)(NCc3ccc(-c4ccc(Cl)cc4)cc3)C(O)[C@H](C)O2)Oc2ccc(cc2Cl)[C@H]1O (some centres not stated) [listing 1 of 2 here]	–	–	–	7.7	–
CN[C@H](CC(C)C)C(=O)N[C@H]1C(=O)N[C@@H](CC(N)=O)C(=O)N[C@H]2C(=O)N[C@H]3C(=O)N[C@H](C(=O)N[C@H](C(=O)O)c4cc(O)cc(O)c4-c4cc3ccc4O)[C@H](O)c3ccc(c(Cl)c3)Oc3cc2cc(c3O[C@@H]2O[C@H](CO)[C@@H](O)[C@H](O)[C@H]2O[C@H]2C[C@](C)(NCc3ccc(-c4ccc(Cl)cc4)cc3)C(O)[C@H](C)O2)Oc2ccc(cc2Cl)[C@H]1O (some centres not stated) [listing 2 of 2 here]	–	–	–	–	> 25
CN[C@H](CC(C)C)C(=O)N[C@H]1C(=O)N[C@@H](CC(N)=O)C(=O)N[C@H]2C(=O)N[C@H]3C(=O)N[C@H](C(=O)N[C@H](C(=O)NCc4ccc(-c5ccc(Cl)cc5)cc4)c4cc(O)cc(O)c4-c4cc3ccc4O)[C@H](O)c3ccc(c(Cl)c3)Oc3cc2cc(c3O[C@@H]2O[C@H](CO)[C@@H](O)[C@H](O)[C@H]2O[C@H]2C[C@](C)(N)C(O)[C@H](C)O2)Oc2ccc(cc2Cl)[C@H]1O (some centres not stated) [listing 1 of 2 here]	–	–	–	> 2	–
CN[C@H](CC(C)C)C(=O)N[C@H]1C(=O)N[C@@H](CC(N)=O)C(=O)N[C@H]2C(=O)N[C@H]3C(=O)N[C@H](C(=O)N[C@H](C(=O)NCc4ccc(-c5ccc(Cl)cc5)cc4)c4cc(O)cc(O)c4-c4cc3ccc4O)[C@H](O)c3ccc(c(Cl)c3)Oc3cc2cc(c3O[C@@H]2O[C@H](CO)[C@@H](O)[C@H](O)[C@H]2O[C@H]2C[C@](C)(N)C(O)[C@H](C)O2)Oc2ccc(cc2Cl)[C@H]1O (some centres not stated) [listing 2 of 2 here]	–	–	–	–	20 (≈ 33 µg/mL)
NC(=O)C[C@@H]1NC(=O)C(N)C(O)c2ccc(c(Cl)c2)Oc2cc3cc(c2O)Oc2ccc(cc2)C(O)C2NC(=O)C(NC(=O)C3NC1=O)c1ccc(O)c(c1)-c1c(O)cc(O)cc1[C@H](C(=O)O)NC2=O (some centres not stated)	115	> 250	> 250	> 100	> 100
CC(C)CC(C(=O)NC1C(=O)NC(CC(N)=O)C(=O)NC2C(=O)NC3C(=O)NC(C(=O)N[C@@H](C(=O)O)c4cc(O)c(CN5CCN(Cc6ccc(-c7ccccc7)cc6)CC5)c(O)c4-c4cc3ccc4O)C(O)c3ccc(cc3)Oc3cc2cc(c3O)Oc2ccc(cc2Cl)C1O)N(C)C(=O)OC(C)(C)C (some centres not stated)	4.5	> 100	4.5	8.4	> 100
NC(=O)CC1NC(=O)C(N)C(O)c2ccc(c(Cl)c2)Oc2cc3cc(c2O)Oc2ccc(cc2)C(O)C2NC(=O)C(NC(=O)C3NC1=O)c1ccc(O)c(c1)-c1c(cc(O)c(CNC3C4CC5CC(C4)CC3C5)c1O)[C@H](C(=O)O)NC2=O (some centres not stated)	22	> 250	40	47	> 100
O=C(NC1C(=O)NC2Cc3ccc(c(Cl)c3)Oc3cc4cc(c3O)Oc3ccc(cc3Cl)C(O)C3NC(=O)C(NC(=O)C4NC(=O)C(NC2=O)c2cc(O)cc(c2)Oc2cc1ccc2O)c1ccc(O)c(c1)-c1c(O)cc(O)cc1[C@H](C(=O)O)NC3=O)OCC1c2ccccc2-c2ccccc21 (some centres not stated)	17	114	15	10	100 (≈ 142 µg/mL)
NC1C(=O)NC2Cc3ccc(c(Cl)c3)Oc3cc4cc(c3O)Oc3ccc(cc3Cl)C(O)C3NC(=O)C(NC(=O)C4NC(=O)C(NC2=O)c2cc(O)cc(c2)Oc2cc1ccc2O)c1ccc(O)c(c1)-c1c(cc(O)c(CNC2C4CC5CC(C4)CC2C5)c1O)[C@H](C(=O)O)NC3=O (some centres not stated)	25	> 250	37	5.6	100 (≈ 136 µg/mL)
CCCCCCCCCCCCCCCCCCNCc1c(O)cc2c(c1O)-c1cc(ccc1O)C1NC(=O)C3NC(=O)C4NC(=O)C(Cc5ccc(c(Cl)c5)Oc5cc3cc(c5O)Oc3ccc(cc3Cl)C(O)C(NC1=O)C(=O)N[C@H]2C(=O)NC)NC(=O)C(N)c1ccc(O)c(c1)Oc1cc(O)cc4c1 (some centres not stated)	2.5	60	6	4.7	100 (≈ 149 µg/mL)
COC(=O)[C@@H]1NC(=O)C2NC(=O)C(NC(=O)C(NC(=O)OC(C)(C)C)c3cc(Oc4ccc(CC(NC(=O)OCc5ccccc5)C(=O)O)cc4Cl)c(O)c(c3)Oc3ccc(cc3Cl)C2O)c2ccc(O)c(c2)-c2c(O)cc(O)cc21 (some centres not stated)	17	> 250	17	87	> 100

Second part, led by results:

EC50 [1] [µM]	IC50 [4] [µM]	EC50 [5] [µM]	SMILES	EC50 [2] [µM]	MIC [3] [µM]
13	229	17	CNC(=O)[C@@H]1NC(=O)C2NC(=O)C(NC(=O)C3NC(=O)C4NC(=O)C(Cc5ccc(c(Cl)c5)Oc5cc3cc(c5O)Oc3ccc(cc3Cl)C2O)NC(=O)C(NC(=O)OC(C)(C)C)c2ccc(O)c(c2)Oc2cc(O)cc4c2)c2ccc(O)c(c2)-c2c(O)cc(O)cc21 (some centres not stated)	11	> 100
13	> 250	20	CC(C)(C)OC(=O)NC1C(=O)NC2Cc3ccc(c(Cl)c3)Oc3cc4cc(c3O)Oc3ccc(cc3Cl)C(O)C3NC(=O)C(NC(=O)C4NC(=O)C(NC2=O)c2cc(O)cc(c2)Oc2cc1ccc2O)c1ccc(O)c(c1)-c1c(O)cc(O)cc1[C@H](C(=O)O)NC3=O (some centres not stated)	12	> 100
25	> 100	> 50	COC(=O)[C@@H]1NC(=O)C2NC(=O)C(NC(=O)C3NC(=O)C4NC(=O)C(NC(=O)C(N)c5ccc(O)c(c5)Oc5cc4cc(O)c5C)C(O)c4ccc(cc4)Oc4cc3cc(c4O)Oc3ccc(cc3)C2O)c2ccc(O)c(c2)-c2c(O)cc(O)cc21 (some centres not stated)	19	> 100
12	> 250	8	O=C(NC1C(=O)NC2Cc3ccc(c(Cl)c3)Oc3cc4cc(c3O)Oc3ccc(cc3Cl)C(O)C3NC(=O)C(NC(=O)C4NC(=O)C(NC2=O)c2cc(O)cc(c2)Oc2cc1ccc2O)c1ccc(O)c(c1)-c1c(O)cc(O)cc1[C@H](C(=O)O)NC3=O)OCc1ccccc1 (some centres not stated)	11	> 100
15	> 250	37	NC1Cc2ccc(c(Cl)c2)Oc2cc3cc(c2O)Oc2ccc(cc2Cl)C(O)C2NC(=O)C(NC(=O)C3NC(=O)C(c3cc(O)cc(Oc4cc(C5NC(=S)N(c6ccccc6)C5=O)ccc4O)c3)NC1=O)c1ccc(O)c(c1)-c1c(O)cc(O)cc1[C@H](C(=O)O)NC2=O (some centres not stated)	27	> 100
22	> 250	32	NC1C(=O)NC2Cc3ccc(c(Cl)c3)Oc3cc4cc(c3O)Oc3ccc(cc3Cl)C(O)C(C(=O)O)NC(=O)C(c3ccc(O)c(-c5c(O)cc(O)cc5[C@@H](N)C(=O)O)c3)NC(=O)C4NC(=O)C(NC2=O)c2cc(O)cc(c2)Oc2cc1ccc2O (some centres not stated)	14	> 100
6	220	8	O=C1NC2C(=O)NC3C(=O)NC4C(=O)NC(C(=O)N[C@@H](C(=O)O)c5cc(O)cc(O)c5-c5cc4ccc5O)C(O)c4ccc(c(Cl)c4)Oc4cc3cc(c4O)Oc3ccc(cc3Cl)CC1NC(=O)C(/N=C(\S)Nc1ccccc1)c1ccc(O)c(c1)Oc1cc(O)cc2c1 (some centres not stated)	7.5	100 (≈ 133 µg/mL)
2.6	21	5.8	CCCCCCCCCCNC(=O)[C@@H]1NC(=O)C2NC(=O)C(NC(=O)C3NC(=O)C4NC(=O)C(Cc5ccc(c(Cl)c5)Oc5cc3cc(c5O)Oc3ccc(cc3Cl)C2O)NC(=O)C(N)c2ccc(O)c(c2)Oc2cc(O)cc4c2)c2ccc(O)c(c2)-c2c(O)cc(O)cc21 (some centres not stated)	–	–
3.5	81	22	CCCCc1ccc(CNC2C(Oc3c4cc5cc3Oc3ccc(cc3Cl)C(O)C3NC(=O)C(NC(=O)C5NC(=O)C5NC(=O)C(Cc6ccc(cc6)O4)NC(=O)C(NC)c4ccc(O)c(c4)Oc4cc(O)c(Cl)c5c4)c4ccc(O)c(c4)-c4c(cc(O)c(CN5CCN(Cc6ccc(-c7ccccc7)cc6)CC5)c4O)[C@H](C(=O)O)NC3=O)OC(C(=O)O)C(O)C2O)cc1 (some centres not stated)	6.9	> 20
17	88	7.8	CNC(=O)[C@@H]1NC(=O)C2NC(=O)C(NC(=O)C3NC(=O)C4NC(=O)C(Cc5ccc(c(Cl)c5)Oc5cc3cc(c5O)Oc3ccc(cc3Cl)C2O)NC(=O)C(NC(=O)OC23CC5CC(CC(C5)C2)C3)c2ccc(O)c(c2)Oc2cc(O)cc4c2)c2ccc(O)c(c2)-c2c(O)cc(O)cc21 (some centres not stated)	8.7	100 (≈ 139 µg/mL)
4.5	22	7.8	CCCCCCCCCCCCCCCCCCNCc1c(O)cc2c(c1O)-c1cc(ccc1O)C1NC(=O)C3NC(=O)C4NC(=O)C(Cc5ccc(c(Cl)c5)Oc5cc3cc(c5O)Oc3ccc(cc3Cl)C(O)C(NC1=O)C(=O)N[C@H]2C(=O)O)NC(=O)C(N)c1ccc(O)c(c1)Oc1cc(O)cc4c1 (some centres not stated)	1.7	100 (≈ 148 µg/mL)
